A selection: hits, their analogues and other compounds. The true share with any hit is near 4.3%.
Rin1-Abl PPI inh: blocks binding of human Rin1 to Abl; TR-FRET Rin1/Abl binding, biochemical; 360,000 tested, 0.4% active; P00519+Q13671; inhibition, % at 7.35 µM; in the data active = inhibition above about 5%, passing the limit was not always enough
UBC9 SUMO inh: inhibitors of human SUMOylation (UBC9); P63279; HTRF SUMOylation assay, SAE1/SAE2 + UBC9, in vitro; inhibition, % at 35 µM; 290,000 tested, 0.36% active; in the data active = inhibition above about 50%, passing the limit was not always enough
Target sequence (P63279 whole entry, looked up): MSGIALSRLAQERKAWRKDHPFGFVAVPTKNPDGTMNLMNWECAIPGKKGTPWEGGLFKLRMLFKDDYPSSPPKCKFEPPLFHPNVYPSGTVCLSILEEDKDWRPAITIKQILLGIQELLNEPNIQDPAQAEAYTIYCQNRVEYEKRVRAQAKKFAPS
ALR H2O2 inh: inhibitors of human sulfhydryl oxidase ALR; 290,000 tested, 3.8% active; purified ALR, DTT oxidation, H2O2 HRP-luminol luminescence; P55789; inhibition, % (test concentration not listed);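 active = mean replicate inhibition above about 79%, with every replicate also reaching it, limit read from the data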
Target sequence (P55789 whole entry, looked up): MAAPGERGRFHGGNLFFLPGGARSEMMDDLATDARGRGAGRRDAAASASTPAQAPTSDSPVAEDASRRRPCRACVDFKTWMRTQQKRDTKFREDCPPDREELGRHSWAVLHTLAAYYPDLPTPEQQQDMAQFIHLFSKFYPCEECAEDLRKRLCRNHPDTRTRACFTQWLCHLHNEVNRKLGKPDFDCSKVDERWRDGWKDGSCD
UBC13 polyUb: human UBC13 polyubiquitination inhibition; P61088; UBC13 polyubiquitin chain formation, TR-FRET; inhibition, % at 20 µM; 330,000 tested, 0.47% active; AID 485273; in the data active = inhibition above about 45%, passing the limit was not always enough
PREPL inhibitor: inhibits the human prolyl oligopeptidase-like enzyme; Q4J6C6; recombinant PREPL, fluorescence polarization activity-based probe; inhibition, % at 5.96 µM; 320,000 tested, 0.68% active; in the data active = inhibition above about 43%
RBBP9 inh: inhibitors of human serine hydrolase RBBP9 | O75884 | recombinant RBBP9, FP-Rh probe fluorescence polarization | inhibition, % at 7.94 µM | 220,000 tested, 0.2% active | AID 1515;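 active = inhibition above the campaign mean of all tested compounds plus 3 SD, cut at about 14% in these data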
Target sequence (O75884 whole entry, looked up): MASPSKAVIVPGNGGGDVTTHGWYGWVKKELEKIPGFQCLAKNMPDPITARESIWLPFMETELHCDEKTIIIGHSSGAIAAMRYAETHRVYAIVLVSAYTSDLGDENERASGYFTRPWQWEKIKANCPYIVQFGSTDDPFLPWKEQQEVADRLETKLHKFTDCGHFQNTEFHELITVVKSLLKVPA
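Test system – recombinant human RBBP9 · Input – RBBP9 2.5 µM in dispensing solution, pre-mixing · Medium – Tris buffer pH 8.0, NaCl, Pluronic · Schedule – preincubation 30 min plus labeling 45 min at 25 °C · Measured by – fluorescence polarization · Measure – % inhibition · Controls – DMSO and no-protein wells · Replicates – one well per compound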
Casp3 counter: inhibits human caspase-3 in UBC13 counter-screen; shares compounds with UBC13 polyUb; Recombinant caspase-3, Caspase-Glo 3/7 luminescence, 60 min; inhibition, % at 20 µM; 1,400 tested, 4% active;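 active = mean inhibition across replicates above about 26%, limit read from the data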
UBC13 confirm: human UBC13 polyubiquitin inhibition, confirmed | AID 488859 | UBC13 polyubiquitination, TR-FRET, biochemical | shares compounds with UBC13 polyUb | inhibition, % at 10 µM | 1,400 tested, 68% active; in the data active = inhibition above about 45%
A number is an active result; n = inactive; x = no result given.

SMILES	Rin1-Abl PPI inh	UBC9 SUMO inh	ALR H2O2 inh	UBC13 polyUb	PREPL inhibitor	RBBP9 inh	Casp3 counter	UBC13 confirm
Fc1ccc(Nc2nc(NCc3ccco3)c3ccccc3n2)cc1	n	n	n	54	n	n	n	74
O=C(O)CCCN1C(=O)/C(=C\c2ccco2)SC1=S	n	n	x	x	x	n	x	x
c1ccc(CCCCN2C(Nc3ccccc3)=NC[C@@H]2Cc2ccccc2)cc1	n	x	x	49	n	x	n	n
COc1cccc(-c2nnc3n2N=C(c2cc(OC)ccc2OC)CS3)c1	n	n	n	56	n	n	n	48
CCCCCc1cc(=O)oc2c(C(CCN(CC)CC)c3cc(OC)c(OC)c(OC)c3)c(OC)cc(OC)c12 (centres undefined)	n	n	x	85	n	x	n	73
COc1ccc(-c2cc(NC=O)c3ncc(-c4cccc(C(=O)NCCN(C)C)c4)n3c2)c(OC)c1	n	x	x	x	x	x	x	x
OC[C@@H]1CN(Cc2ccccc2)C[C@H](n2cnc3c(NC4CC4)ncnc32)O1	n	x	x	x	x	x	x	x
Cc1c(C(=O)N2CCOCC2)c(S(=O)(=O)Nc2cccc(C#N)c2)c(C)n1C	n	n	n	n	n	x	x	x
O=C(NNc1ccc(Cl)cc1)c1c(F)cccc1Cl	n	n	n	n	n	n	x	x
COc1ccc(N2CCN(CC(=O)c3ccc(Cl)cc3)CC2)cc1	n	n	n	n	n	x	x	x
Clc1ccc(-c2cnc3ccccc3n2)cc1	n	n	n	n	n	n	x	x
COc1ccc(OC)c(NC(=O)CSc2nc(N3CCOCC3)nc(N3CCOCC3)n2)c1	n	n	n	n	n	x	x	x
COc1ccccc1NS(=O)(=O)c1cccc(C(=O)NNC(=O)c2ccc(Cl)nc2)c1	n	x	x	45	n	x	n	n
CCCCC(=O)N(C)c1c(C)nc2ccc(C(=O)N3CCNC(=O)C3)cn12	n	x	x	x	x	x	x	x
NC(=S)N=Nc1c(O)n(C2OC(=O)c3ccccc32)c2ccccc12 (centres undefined)	n	n	n	88	n	n	n	104
COc1ccc(NC(=O)CSc2nc3c(sc4ccccc43)c(=O)n2CCCN2CCCC2)cc1	n	x	99	50	n	x	n	54
Cc1c(C(=O)N/N=C/c2ccc(N3CCOCC3)cc2)nc2ccccn12	n	n	n	n	n	n	x	x
O=C(CCCCCn1c(SCc2ccncc2)nc2ccccc2c1=O)NCc1ccco1	n	n	n	69	n	n	n	47
CN(C)CCCNc1nc2sc3c(c2c(=O)n1CCc1ccccc1)CCCCC3	n	n	n	49	68	n	n	73
CCC(C)N(CCNC(=O)c1ccc2c(c1)NC(=O)c1ccccc1S2)C1CCCCC1 (centres undefined)	n	n	n	51.5	n	x	n	69.6
CC1CCC(C(C)C)C(OC(=O)COC(=O)c2cccn2C)C1 (centres undefined)	n	n	n	n	n	n	x	x
O=C(CSc1nnc(CNC(=O)C23CC4CC(CC(C4)C2)C3)n1-c1ccccc1)Nc1ccccc1	n	n	x	n	n	n	x	x
CCn1c2ccccc2c2nc3ccccc3nc21	n	n	n	66	n	n	48	n
O=C(CCCCCN1C(=O)c2cccc3cccc(c23)C1=O)NC1CCS(=O)(=O)C1 (centres undefined)	n	n	x	82.9	n	n	n	97.5
O=[N+]([O-])c1ccc2[nH]c(=S)sc2c1	n	x	x	x	x	x	x	x
SMILES	Rin1-Abl PPI inh	UBC9 SUMO inh	ALR H2O2 inh	UBC13 polyUb	PREPL inhibitor	RBBP9 inh	Casp3 counter	UBC13 confirm
COc1cc(C#Cc2c(-c3cncn3C)n(C)c3ccc(Br)cc23)cc(OC)c1	n	x	n	46	n	x	n	n
COc1cc(CNCCc2c[nH]c3ccccc23)ccc1OCc1ccccc1F	n	n	n	47	n	n	n	n
COc1ccc(S(=O)(=O)NC(CC(C)C)C(=O)NC(C)c2cccs2)cc1 (centres undefined)	n	x	x	n	n	x	x	x
COc1ccccc1NC(=O)c1c(N=Cc2cccc([N+](=O)[O-])c2)cnn1C	n	n	n	77	n	n	n	86
CCOc1ccccc1NC(=O)NC1(C(=O)NCc2cccnc2)CCCCC1	n	n	n	n	n	x	x	x
CCn1c(=S)[nH]c2scc(-c3cccs3)c2c1=O	n	n	x	x	x	n	x	x
CCOc1ccc(OCCC(=O)OC(C)C(=O)Nc2ccc(C(C)=O)cc2)cc1 (centres undefined)	n	n	n	n	n	x	x	x
CC1CCCCC1NC1=NCCCS1 (centres undefined)	x	n	n	n	n	n	x	x
Cc1ccc(NC(=O)CCSc2ccccn2)cc1	n	n	n	n	n	n	x	x
O=C(NC1(C(F)(F)F)N=C2SCCN2C1=O)c1cccnc1 (centres undefined)	n	n	n	48	n	n	n	n
CC(NC(=O)C(C)N1c2cccc3cccc(c23)S1(=O)=O)c1ccccc1 (centres undefined)	n	n	n	n	n	x	x	x
Cc1cc(C2N=C(N)Nc3nc4ccccc4n32)c(C)n1-c1ccccc1Cl (centres undefined)	n	n	n	46	n	n	n	55
COC(=O)c1ccc(NS(=O)(=O)c2ccccc2)o1	n	n	n	n	n	n	x	x
CCC1C(=O)N(C)CCc2ccccc21 (centres undefined)	n	n	n	n	n	n	x	x
C#CCOCCOCCOCCNc1nc(N2CCN(C(=O)CCCCCCCCCCNC(=O)[C@H](CO)n3cc(CCCSC)nn3)CC2)nc(N2CCN(C(=O)CCCCCCCCCCNC(=O)[C@H](CCCCN)n3cc(CCO)nn3)CC2)n1	n	x	n	113	n	x	n	124
CCC(C)(C)NC(=O)CN(C(=O)c1snc(C(N)=O)c1N)c1ccc2c(c1)OCCO2	n	n	n	70.2	n	n	n	59.4
COC(=O)c1ccccc1NC(=O)CCCn1nc([N+](=O)[O-])c(Br)c1C	n	n	n	n	n	n	x	x

Compound activity deposited in PubChem by several laboratories.
